Compound activity as filed in PubChem BioAssay.
Furin inh: human furin inhibitors, primary screen, biochemical, fluorescence intensity; AID 463115, 2010; actives 0.061% (n = 220,000); P09958; inhibition, % at 20 µM or 30 µM; purified furin, fluorogenic substrate cleavage; in the data active = inhibition above about 25%
Target sequence (P09958 108-714 limits assumed): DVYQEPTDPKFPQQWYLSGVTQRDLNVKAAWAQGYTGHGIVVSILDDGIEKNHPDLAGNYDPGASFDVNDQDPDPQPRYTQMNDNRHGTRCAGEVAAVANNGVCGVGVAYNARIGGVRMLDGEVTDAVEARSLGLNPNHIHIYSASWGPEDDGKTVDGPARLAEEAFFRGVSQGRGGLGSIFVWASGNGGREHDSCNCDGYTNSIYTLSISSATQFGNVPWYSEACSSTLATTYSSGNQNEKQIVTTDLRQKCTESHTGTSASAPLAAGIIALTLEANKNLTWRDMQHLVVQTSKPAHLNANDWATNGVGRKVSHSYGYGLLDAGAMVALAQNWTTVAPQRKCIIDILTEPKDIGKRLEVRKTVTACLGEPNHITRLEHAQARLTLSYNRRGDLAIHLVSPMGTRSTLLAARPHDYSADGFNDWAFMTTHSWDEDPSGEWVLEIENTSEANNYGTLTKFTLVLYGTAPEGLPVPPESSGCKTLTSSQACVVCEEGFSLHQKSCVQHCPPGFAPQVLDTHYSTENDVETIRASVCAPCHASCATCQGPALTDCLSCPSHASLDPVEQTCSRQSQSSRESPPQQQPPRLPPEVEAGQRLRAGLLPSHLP
EP2 mod: EP2 receptor modulators, cAMP readout, primary screen, cell-based, HTRF cAMP, PGE2 stimulation | EP2-expressing cells, cAMP HTRF FRET, PGE2 co-stimulation | actives 0.83% (n = 260,000) | induction, % at 25 µM | Prostaglandin E2 receptor EP2 subtype (Homo sapiens), P43116;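 active = compounds whose cAMP rise, as percent of the full-agonist control response, exceeds 60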;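 note: rat C6 glioma line stably carrying human EP2 under a CMV promoter; the protocol text gives 20 µM as final concentration; 100% = response of wells given 1 µM PGE2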
EP2 antag: human EP2 receptor antagonists, primary screen, TR-FRET cAMP, C6 glioma cells; Prostaglandin E2 receptor EP2 subtype (Homo sapiens), P43116; inhibition, % at 25 µM; C6 glioma cells expressing human EP2; cells stimulated with saturating PGE2; actives 0.52% (n = 260,000);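 active = percent inhibition above 40 after rounding to a whole number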;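 note: rat C6 glioma host cells with rolipram phosphodiesterase inhibitor present; the protocol text gives 20 µM as final concentration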
NR2E3 ag-1: inhibitors of NR2E3-RetCOR corepressor binding, primary screen, NR2E3 agonist project, biochemical, TR-FRET, GST-NR2E3, biotin-RetCOR; Photoreceptor-specific nuclear receptor (Homo sapiens), Q9Y5X4; 1536-well; inhibition of corepressor binding, % at 4.78 µM; actives 0.12% (n = 320,000);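 active = percent inhibition above the cutoff of mean plus 3 SD of all tested compounds, set per screening campaign, cut at about 20% in these data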;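 note: 0% = DMSO wells and 100% = biotin wells as full block of FRET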
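Material: NR2E3–RetCOR corepressor complex / Incubation: Compound–protein incubation for 5 h at 4 °C / Dosing: compound at 4.8 µM, single dose / Detection: time-resolved FRET / Benchmarks: high control biotin, low control 0.6% DMSO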
GASC-1 inh: inhibitors of GASC-1 histone demethylase, primary screen, biochemical, fluorescence, DELFIA europium | Lysine-specific demethylase 4C (Homo sapiens), Q9H3R0 | GST-JMJD2C(1-420) H3K9me3 demethylation | inhibition, % at 2.35 µM | actives 0.069% (n = 330,000) | AID 2099, 2009;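 active = more than half of a compound's replicate wells show inhibition beyond 50%, single wells judged on their own value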;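 note: signal counts dimethyl H3K9 product captured on neutravidin plate; 0% = median of DMSO wells and 100% = 0.3 times that DMSO median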
NR2E3 ag-2: NR2E3 agonists in two-hybrid cells, primary screen, cell-based, luminescence, CHO-S, Gal4-NCOR/VP16-NR2E3. luciferase. Photoreceptor-specific nuclear receptor (Homo sapiens), Q9Y5X4. AID 602229, 2012. actives 0.35% (n = 360,000). inhibition of corepressor binding, % at 3.98 µM;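 active = inhibition above the mean of all tested compounds plus 3 SD, cut at about 70% in these data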;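 note: 0% = DMSO with NR2E3 transfected cells and 100% = cells lacking NR2E3 construct; higher means lower luciferase signal from less NR2E3 corepressor binding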
The depositor's hits bear a star; ! = not confirmed by another sample. An excerpt weighted towards active compounds, which were near 1.3% of everything screened.

Results for O=C1/C(=C\c2ccccc2)[C@@H](NC2CCCCC2)c2ccccc21 ?
EP2 mod: -2.0; EP2 antag: 58.0*

What do the screens show for `CCS(=O)(=O)c1cc([N+](=O)[O-])c(Br)s1`?
EP2 mod: -118.7; EP2 antag: 74.2*

How did CC(=O)C1=C(O)C(=O)N(CCc2c[nH]c3ccccc23)C1c1ccc(F)cc1 (stereo unspecified) do in these assays?
EP2 mod: 10.4; EP2 antag: 14.6

How did Cc1cccc2cc(C#N)c(SCCN3CCCCC3)nc12 do in these assays?
Furin inh: -23.2; EP2 antag: 7.5; NR2E3 ag-1: 1.2; GASC-1 inh: 102.3*

What do the screens show for `OC(CN1CCC2(CC1)CC(O)c1ccc3ccccc3c1O2)c1ccc(Cl)cc1` (stereo unspecified)?
EP2 mod: -86.0; EP2 antag: 49.9*

How did CCc1cc(=O)oc2c(C)c(OCC(=O)N(CCC#N)c3ccccc3)ccc12 do in these assays?
EP2 mod: -37.3; EP2 antag: 9.9

Results for COc1ccc([C@@H](Nc2ccccn2)c2cc(C(C)(C)C)cc(C(C)(C)C)c2O)cc1 ?
EP2 mod: 36.2; EP2 antag: 45.9*

How did Cc1nc2ccccc2c2nn(CC(=O)NC3CCCCC3)c(=O)n12 do in these assays?
EP2 mod: -39.0; EP2 antag: 5.9

What do the screens show for `CCCCCN=C(N)N/N=C/c1c[nH]c2ccc(OC)cc12`?
EP2 mod: 15.3; EP2 antag: 136.3*!; NR2E3 ag-1: 0.9; GASC-1 inh: -22.9; NR2E3 ag-2: 18.9

Results for C=CCn1c(SCC(=O)Nc2cc(Cl)ccc2OC)nnc1-c1ccco1 ?
EP2 mod: -24.5; EP2 antag: 7.0

Results for CCOC(=O)c1c(-c2cccc([N+](=O)[O-])c2)csc1N ?
Furin inh: -14.6; EP2 mod: 56.5; EP2 antag: 1.9; NR2E3 ag-1: -1.4; GASC-1 inh: 17.1; NR2E3 ag-2: -9.2

Results for COc1ccc(CCNC(=O)c2ncoc2-c2cccs2)cc1 ?
EP2 mod: -45.7; EP2 antag: 10.6

What do the screens show for `CCn1ncc(Br)c1C(=O)Nc1ccccc1OC`?
Furin inh: -26.5; EP2 mod: 63.2*; EP2 antag: 6.7; NR2E3 ag-1: -0.6; GASC-1 inh: 4.4; NR2E3 ag-2: -0.3

Results for Cc1ccc(/C=C2/C(=O)ON=C2c2ccccc2)o1 ?
Furin inh: -10.8; EP2 mod: -50.1; EP2 antag: 80.3*; NR2E3 ag-1: -0.7; GASC-1 inh: 13.6; NR2E3 ag-2: -29.9

Results for CCn1c(COc2cccc(C)c2)nnc1SCC(=O)Nc1ccc(Br)cc1 ?
EP2 mod: -24.9; EP2 antag: 6.8

Results for O=C(Nc1ccc(CN2CCOCC2)cc1)c1ccc(-c2cc(Cl)ccc2Cl)o1 ?
Furin inh: 1.9; EP2 mod: -39.3; EP2 antag: 59.2*; NR2E3 ag-1: -3.2; GASC-1 inh: 1.2; NR2E3 ag-2: 4.0

Results for COc1ccc(Cl)cc1-c1n[nH]c(=S)n1Cc1ccccc1 ?
NR2E3 ag-1: 6.9; GASC-1 inh: 6.5; NR2E3 ag-2: 8.4

Results for Cc1ccc(C)n1-c1ccc(N2CCOCC2)cc1 ?
Furin inh: -11.6; EP2 mod: 0.3; EP2 antag: 11.6; NR2E3 ag-1: -2.1; NR2E3 ag-2: -1.0

What do the screens show for `Cc1ccc(C(=O)N2CCN(c3ccc(NC(=S)NC(=O)Cc4ccccc4)cc3)CC2)cc1`?
Furin inh: -11.1; EP2 mod: -17.4; EP2 antag: 4.5; NR2E3 ag-1: 1.4; GASC-1 inh: -1.8; NR2E3 ag-2: 72.0*

Results for COC(=O)c1ccc(CCc2cc(O)ccc2O)cc1 ?
EP2 mod: -5.1; EP2 antag: 47.4*; NR2E3 ag-2: -46.6

How did CC[C@H](Cn1nnc2ccccc2c1=O)NC(=O)CCC1CCCC1 do in these assays?
EP2 mod: -34.0

What do the screens show for `COc1ccccc1OC(C)C(=O)Nc1nc(-c2ccc(S(=O)(=O)N3CCOCC3)cc2)cs1` (stereo unspecified)?
Furin inh: -10.2; EP2 mod: -4.6; EP2 antag: 5.7; NR2E3 ag-1: 0.1; GASC-1 inh: -13.4; NR2E3 ag-2: 10.6

How did COc1c(Cl)cc(C(=O)Nc2sc3c(c2C#N)CCC3)cc1Cl do in these assays?
EP2 mod: -1.8; EP2 antag: 5.6

Results for c1ccc(-c2nc3ccccc3c3nc4ccccc4n23)cc1 ?
Furin inh: -17.0; EP2 mod: 64.3*; EP2 antag: 6.5; NR2E3 ag-1: -1.3; GASC-1 inh: 4.2; NR2E3 ag-2: -27.6

How did CN(c1ccc(C(=O)NCCSCc2ccc(Cl)cc2)cc1)S(=O)(=O)c1ccccc1 do in these assays?
Furin inh: 0.7; EP2 mod: -5.6; EP2 antag: 5.2; NR2E3 ag-1: 2.3; GASC-1 inh: -25.1; NR2E3 ag-2: 0.2

What do the screens show for `CCc1cccc(NS(=O)(=O)c2ccc3c(c2)oc(=O)n3C)c1`?
Furin inh: -11.6; EP2 mod: -11.1; NR2E3 ag-1: -1.3; GASC-1 inh: 2.9; NR2E3 ag-2: 21.3

Results for COc1ccc2cc(C#N)c(SCC(=O)NC3CCCCC3C)nc2c1 (stereo unspecified) ?
EP2 mod: 76.9*; EP2 antag: 25.7

How did CCC(C)C(=O)Nc1ccc([N+](=O)[O-])cc1OC (stereo unspecified) do in these assays?
Furin inh: -11.0; EP2 mod: -24.7; EP2 antag: 6.6; NR2E3 ag-1: -1.6; GASC-1 inh: -1.2; NR2E3 ag-2: 13.7

How did Cc1ccc(C)c(-c2csc(N)c2C(=O)OC(C)C)c1 do in these assays?
Furin inh: -9.6; EP2 mod: 62.9*; EP2 antag: 16.1; NR2E3 ag-1: -4.4; GASC-1 inh: -4.8; NR2E3 ag-2: -2.8

Results for COCCC1CCCCN1C(=O)c1cc(COc2ccc(C)nc2)on1 (stereo unspecified) ?
NR2E3 ag-1: 0.1; GASC-1 inh: 26.5; NR2E3 ag-2: 26.5

What do the screens show for `Cc1sc(NC(=O)c2ccccc2)c(C(=O)c2ccccc2)c1C`?
Furin inh: -12.1; EP2 mod: 64.7*; EP2 antag: 11.1; NR2E3 ag-1: 1.6; GASC-1 inh: 11.0; NR2E3 ag-2: 4.4

Results for O=C(CCCSc1nc(-c2ccco2)cc(C(F)(F)F)n1)Nc1cccnc1 ?
EP2 mod: -30.2; EP2 antag: 12.8
